Reference: article PMC6687308 (Journal of natural products, 2017)
Entries after “also recorded” stand apart in the source; their conditions may differ. Where two headings read alike, the source gives them in different places. One block for each compound: values may come before it.

Experiments:
[1] = tested on: TRPM2-overexpressing HEK293 cells; format: cell-based
human TRPM2 = human TRPM2 (Homo sapiens, UniProt O94759); format: cell-based; conditions: for TRPM2 current amplitudes at fivefold higher concentration: fivefold higher concentrations
TRPM2 = conditions: with preincubation; cited from earlier work
mouse TRPM7 = mouse TRPM7 (Mus musculus, UniProt Q923J1); test: Whole-cell patch clamp of TRPM7 currents in tetracycline-inducible HEK293 cells; format: cell-based; conditions: +80 mV, 200 s
Summary of the method: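 Tetracycline-inducible HEK293 cells carrying FLAG-murine TRPM7 were induced with 1 μg/mL tetracycline 5–22 h beforehand. Cells were then incubated 15 min in culture medium with 100 nM, 500 nM or 2 μM test compound. Pipette: 140 mM K-glutamate with 10 mM BAPTA. Ramps ran −100 to +100 mV at 0.5 Hz, 21–25 °C. Amplitudes, not capacitance-corrected, were taken at +80 mV and 200 s, normalized, and fitted for IC50 and Hill coefficient.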

INS-1 cells = test: Appearance of INS-1 cells during exposure in patch-clamp sessions; format: cell-based, rat
Summary of the method: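 Rat insulinoma INS-1 cells were grown at 37 °C, 5% CO2 in RPMI with 10% FBS. During whole-cell patch-clamp sessions at 21–25 °C, cells were held in standard external Ringer's solution with continual exposure to the test compound.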

TRPV1 = TRPV1 (Rattus norvegicus, UniProt O35433); format: cell-based; conditions: 500 nM, 10 μM capsaicin
Summary of the method: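 INS-1 cells were incubated with 500 nM test compound or none in standard external Ringer's solution before whole-cell patch clamp at 21–25 °C. Pipette: 140 mM Cs-glutamate, 8 NaCl, 1 MgCl2, 10 HEPES (pH 7.2), with Ca2+ left unbuffered. Ramps ran −100 to +100 mV over 50 ms at 0.5 Hz from a 0 mV holding potential. Amplitudes were taken at −80 mV.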

CRAC (Orai1/STIM1) = CRAC (Orai1/STIM1) (Homo sapiens, UniProt Q96D31); format: cell-based; conditions: 2 μM, 30–60 min exposure
Summary of the method: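 HEK293 cells stably expressing STIM1 were transiently transfected with CRACM1-pIRES2-EGFP and patched 24–48 h later, with EGFP identifying cotransfected cells. External solution contained 10 mM CaCl2 and 10 mM TEA-Cl (pH 7.2, 300 mOsm). Ramps ran −150 to +150 mV over 50 ms. Bath solution was control or supplemented with test compound. Current–voltage relationships were taken at 100 s.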

endogenous TRPM4 = endogenous TRPM4 (Homo sapiens, UniProt Q8TD43); test: Whole-cell patch clamp of endogenous TRPM4-like currents in Jurkat T lymphocytes; format: cell-based; conditions: 500 nM
Summary of the method: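 Jurkat T cells were incubated with 500 nM test compound or none in standard external solution before whole-cell recording. Recordings were made within the first 60 min of incubation. Pipette: Cs-glutamate-based solution with intracellular Ca2+ clamped to 2 μM. Ramps ran −100 to +100 mV (50 ms, 0.5 Hz) from 0 mV, at 21–25 °C. Currents were extracted at −80 mV.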

endogenous TRPM2 = endogenous TRPM2 (Rattus norvegicus, UniProt E9PTA2); format: cell-based
Summary of the method: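 INS-1 cells (RPMI, 10% FBS) were held in standard external Ringer's (pH 7.2) containing the test compound. Whole-cell currents were recorded during the first 60 min, at 21–25 °C. Pipette: 140 mM Cs-glutamate, unbuffered Ca2+, ADPR 100 or 500 μM. Ramps ran −100 to +100 mV (50 ms, 0.5 Hz). Amplitudes at −80 mV and 50 s were expressed as percent inhibition of control and fitted for IC50 and Hill coefficient.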

Sequence of human TRPM2 (O94759 whole entry): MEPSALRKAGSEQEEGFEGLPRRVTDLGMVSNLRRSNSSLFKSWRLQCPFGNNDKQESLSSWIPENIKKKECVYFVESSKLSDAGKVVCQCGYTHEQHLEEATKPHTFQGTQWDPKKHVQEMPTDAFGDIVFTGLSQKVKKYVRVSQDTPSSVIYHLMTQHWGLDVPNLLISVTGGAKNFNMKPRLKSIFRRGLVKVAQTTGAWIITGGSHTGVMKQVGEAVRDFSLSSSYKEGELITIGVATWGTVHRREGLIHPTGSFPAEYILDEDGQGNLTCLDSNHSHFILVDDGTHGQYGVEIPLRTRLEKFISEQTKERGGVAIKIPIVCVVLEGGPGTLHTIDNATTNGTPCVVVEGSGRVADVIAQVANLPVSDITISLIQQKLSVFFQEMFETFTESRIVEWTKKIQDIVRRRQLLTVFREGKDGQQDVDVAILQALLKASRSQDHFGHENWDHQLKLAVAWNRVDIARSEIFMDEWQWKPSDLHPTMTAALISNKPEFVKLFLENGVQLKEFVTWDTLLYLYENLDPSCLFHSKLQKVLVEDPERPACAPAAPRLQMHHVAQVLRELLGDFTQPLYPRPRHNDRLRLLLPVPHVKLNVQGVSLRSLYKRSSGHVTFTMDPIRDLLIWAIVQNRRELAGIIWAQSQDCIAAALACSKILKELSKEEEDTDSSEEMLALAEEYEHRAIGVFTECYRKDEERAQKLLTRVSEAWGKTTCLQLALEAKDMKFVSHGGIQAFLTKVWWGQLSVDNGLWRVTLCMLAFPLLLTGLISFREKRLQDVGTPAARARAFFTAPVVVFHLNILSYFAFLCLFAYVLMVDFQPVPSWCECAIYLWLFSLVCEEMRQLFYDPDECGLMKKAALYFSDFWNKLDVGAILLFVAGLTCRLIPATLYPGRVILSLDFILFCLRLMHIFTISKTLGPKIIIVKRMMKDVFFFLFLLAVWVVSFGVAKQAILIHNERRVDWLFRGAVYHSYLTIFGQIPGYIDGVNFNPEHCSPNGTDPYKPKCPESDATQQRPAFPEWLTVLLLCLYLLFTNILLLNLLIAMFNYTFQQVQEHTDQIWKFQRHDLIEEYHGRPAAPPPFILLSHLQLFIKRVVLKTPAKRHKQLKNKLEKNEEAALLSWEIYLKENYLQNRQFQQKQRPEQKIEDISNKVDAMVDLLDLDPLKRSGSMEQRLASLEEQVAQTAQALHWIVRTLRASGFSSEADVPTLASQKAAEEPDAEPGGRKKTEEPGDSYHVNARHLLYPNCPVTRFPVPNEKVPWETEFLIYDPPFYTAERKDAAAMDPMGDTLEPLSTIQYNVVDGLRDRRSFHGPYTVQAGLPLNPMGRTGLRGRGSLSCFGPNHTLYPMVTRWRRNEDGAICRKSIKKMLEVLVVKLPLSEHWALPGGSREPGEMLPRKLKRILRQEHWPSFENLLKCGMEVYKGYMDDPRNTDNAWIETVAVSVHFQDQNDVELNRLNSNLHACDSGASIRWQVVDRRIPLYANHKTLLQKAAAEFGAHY
Sequence of CRAC (Orai1/STIM1) (Q96D31 whole entry, species assumed): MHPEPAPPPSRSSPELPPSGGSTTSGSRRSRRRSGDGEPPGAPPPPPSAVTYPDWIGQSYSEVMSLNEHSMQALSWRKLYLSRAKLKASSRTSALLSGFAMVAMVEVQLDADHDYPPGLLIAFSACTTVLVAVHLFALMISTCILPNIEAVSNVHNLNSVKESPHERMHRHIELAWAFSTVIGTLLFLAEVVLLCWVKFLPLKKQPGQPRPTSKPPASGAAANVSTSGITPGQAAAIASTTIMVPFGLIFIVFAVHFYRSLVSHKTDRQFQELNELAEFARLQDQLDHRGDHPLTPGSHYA
Sequence of CRAC (Orai1/STIM1) (Q13586 23-685 partner, species assumed): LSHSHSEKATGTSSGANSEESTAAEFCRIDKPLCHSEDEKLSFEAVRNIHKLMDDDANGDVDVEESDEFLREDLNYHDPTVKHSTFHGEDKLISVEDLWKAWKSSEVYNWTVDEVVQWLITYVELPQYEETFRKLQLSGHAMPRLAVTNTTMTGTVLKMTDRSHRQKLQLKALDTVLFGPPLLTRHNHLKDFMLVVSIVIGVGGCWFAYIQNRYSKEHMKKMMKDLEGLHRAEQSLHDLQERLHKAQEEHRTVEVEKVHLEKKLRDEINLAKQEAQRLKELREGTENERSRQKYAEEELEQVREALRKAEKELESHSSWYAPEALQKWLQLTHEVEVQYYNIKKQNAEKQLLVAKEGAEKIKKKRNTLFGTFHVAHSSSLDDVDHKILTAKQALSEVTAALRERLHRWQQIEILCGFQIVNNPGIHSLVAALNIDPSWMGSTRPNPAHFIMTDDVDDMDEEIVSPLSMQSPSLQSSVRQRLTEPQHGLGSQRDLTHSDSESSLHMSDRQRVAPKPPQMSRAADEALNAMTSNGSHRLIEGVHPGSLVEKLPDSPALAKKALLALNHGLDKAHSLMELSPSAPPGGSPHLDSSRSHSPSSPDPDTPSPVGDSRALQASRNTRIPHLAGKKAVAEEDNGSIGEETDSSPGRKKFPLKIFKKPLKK
Sequence of endogenous TRPM2 (E9PTA2 whole entry): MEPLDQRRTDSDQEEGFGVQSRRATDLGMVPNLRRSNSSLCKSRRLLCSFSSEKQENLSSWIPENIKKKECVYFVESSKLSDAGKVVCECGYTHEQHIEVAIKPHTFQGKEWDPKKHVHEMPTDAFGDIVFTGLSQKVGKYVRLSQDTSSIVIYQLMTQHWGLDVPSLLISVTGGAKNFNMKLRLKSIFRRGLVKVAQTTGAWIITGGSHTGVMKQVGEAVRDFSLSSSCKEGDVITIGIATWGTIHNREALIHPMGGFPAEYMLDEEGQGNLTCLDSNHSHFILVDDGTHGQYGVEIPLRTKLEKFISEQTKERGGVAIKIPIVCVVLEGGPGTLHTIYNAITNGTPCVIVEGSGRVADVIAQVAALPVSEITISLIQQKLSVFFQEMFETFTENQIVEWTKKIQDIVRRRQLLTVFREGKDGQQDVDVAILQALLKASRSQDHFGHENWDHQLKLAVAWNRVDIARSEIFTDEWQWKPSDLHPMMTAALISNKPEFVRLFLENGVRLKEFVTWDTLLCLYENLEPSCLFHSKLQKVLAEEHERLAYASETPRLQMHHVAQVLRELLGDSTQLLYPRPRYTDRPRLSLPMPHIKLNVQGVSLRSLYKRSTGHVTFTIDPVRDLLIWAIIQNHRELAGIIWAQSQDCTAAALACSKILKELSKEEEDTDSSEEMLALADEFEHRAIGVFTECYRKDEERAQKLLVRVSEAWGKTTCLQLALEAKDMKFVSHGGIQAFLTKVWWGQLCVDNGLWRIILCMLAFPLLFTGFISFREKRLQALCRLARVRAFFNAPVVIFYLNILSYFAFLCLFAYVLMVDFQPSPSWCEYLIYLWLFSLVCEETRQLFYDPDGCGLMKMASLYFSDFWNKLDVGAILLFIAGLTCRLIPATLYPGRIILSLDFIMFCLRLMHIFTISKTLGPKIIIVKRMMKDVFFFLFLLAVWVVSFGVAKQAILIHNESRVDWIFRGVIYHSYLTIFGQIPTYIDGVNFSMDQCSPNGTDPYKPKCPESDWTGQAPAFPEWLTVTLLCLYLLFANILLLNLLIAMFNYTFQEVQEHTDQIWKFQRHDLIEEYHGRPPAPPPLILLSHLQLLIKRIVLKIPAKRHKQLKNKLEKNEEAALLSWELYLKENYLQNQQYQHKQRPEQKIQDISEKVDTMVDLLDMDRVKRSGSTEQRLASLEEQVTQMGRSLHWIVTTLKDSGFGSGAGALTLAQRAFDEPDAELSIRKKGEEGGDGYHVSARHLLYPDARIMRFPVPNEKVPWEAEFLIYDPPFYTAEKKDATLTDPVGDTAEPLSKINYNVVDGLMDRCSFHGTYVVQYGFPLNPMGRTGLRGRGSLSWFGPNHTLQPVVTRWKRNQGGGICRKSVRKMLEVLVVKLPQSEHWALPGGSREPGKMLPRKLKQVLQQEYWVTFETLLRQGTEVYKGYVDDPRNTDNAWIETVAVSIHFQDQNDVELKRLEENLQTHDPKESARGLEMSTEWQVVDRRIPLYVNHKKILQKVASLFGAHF
Sequence of TRPV1 (O35433 whole entry): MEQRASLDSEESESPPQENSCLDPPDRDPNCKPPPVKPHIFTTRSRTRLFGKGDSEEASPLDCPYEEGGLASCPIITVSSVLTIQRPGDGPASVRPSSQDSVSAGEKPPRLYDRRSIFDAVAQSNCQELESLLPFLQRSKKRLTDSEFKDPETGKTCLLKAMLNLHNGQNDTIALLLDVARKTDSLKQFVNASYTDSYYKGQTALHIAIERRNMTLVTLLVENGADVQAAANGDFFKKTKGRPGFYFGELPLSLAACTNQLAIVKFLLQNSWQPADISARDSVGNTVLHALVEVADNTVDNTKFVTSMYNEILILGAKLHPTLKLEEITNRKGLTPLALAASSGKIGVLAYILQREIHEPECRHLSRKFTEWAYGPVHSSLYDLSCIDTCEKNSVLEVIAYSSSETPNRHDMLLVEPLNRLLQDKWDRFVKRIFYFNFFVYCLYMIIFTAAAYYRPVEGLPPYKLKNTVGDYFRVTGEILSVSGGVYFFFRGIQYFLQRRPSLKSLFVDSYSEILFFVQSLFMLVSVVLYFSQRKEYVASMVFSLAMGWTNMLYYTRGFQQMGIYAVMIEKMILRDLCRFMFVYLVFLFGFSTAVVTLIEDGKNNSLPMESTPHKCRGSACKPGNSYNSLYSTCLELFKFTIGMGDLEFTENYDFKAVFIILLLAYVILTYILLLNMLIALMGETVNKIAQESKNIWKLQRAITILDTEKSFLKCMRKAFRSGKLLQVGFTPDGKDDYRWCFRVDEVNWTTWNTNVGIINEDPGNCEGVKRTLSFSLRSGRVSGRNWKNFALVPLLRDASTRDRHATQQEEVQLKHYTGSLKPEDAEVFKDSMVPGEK

SMILES: O=c1[nH]c2ccccc2n1C1CCN(Cc2ccc(-c3nc4cc5[nH]cnc5cc4nc3-c3ccccc3)cc2)CC1 [Akt inhibitor VIII, 1,3-dihydro-1-(1-((4-(6-phenyl-1H-imidazo[4,5-g]quinoxalin-7-yl)phenyl)methyl)-4-piperidinyl)-2H-benzimidazol-2-one]
Effect on cell viability at fivefold higher concentration [1]: affected cell viability
Effect on TRPM2-mediated currents (human TRPM2; 200 nM, 60 min preincubation, 500 μM ADPR): failed to affect
TRPM2 current amplitudes at fivefold higher concentration (human TRPM2; data not shown): comparable to control cells

SMILES: O=C1NCCc2c(OCCCCN3CCCCC3)cccc21 [DPQ, 3,4-dihydro-5-[4-(1-piperidinyl)butoxyl]-1(2H)-isoquinolinone]
Effect on TRPM2-mediated currents (ADPR in pipet) (human TRPM2; PARP-1 inhibitors, 100 μM ADPR, first 60 min): did not affect

SMILES: COc1cc(/C=C/C(=O)CC(=O)/C=C/c2ccc(O)c(OC)c2)ccc1O [curcumin]
Concentration range blocking TRPM2 currents (TRPM2): low nanomolar range

SMILES: O=C(O)CC[C@@H](Cc1ccc(OCc2ccccc2)cc1)NC(=O)CCCCCCc1ccccc1 [sPLA2 inhibitor, 5-(4-benzyloxyphenyl)-4S-(7-phenylheptanoylamino)pentanoic acid]
Cell death during a 1 h recording session ([1]; 5–10-fold higher concentrations, data not shown): significant cell death
Effect on TRPM2-mediated currents (human TRPM2; 5 μM, 100 μM ADPR): lack of effect

Hill coefficient of TRPM7 concentration-response fit (mouse TRPM7): 2
Time cells appeared healthy with continual exposure (INS-1 cells; 500 nM and lower concentrations): at least 1 h
Condition of INS-1 cells (INS-1 cells; 2 μM): rapidly deteriorated
Effect on ADPR-induced currents (endogenous TRPM2; 0.5–2.0 μM): largely abolished
Hill coefficient of INS-1 TRPM2 dose-response fit (endogenous TRPM2; −80 mV, 50 s): 4
Incubation time to reach full potency (full onset) of TRPM2 inhibition (human TRPM2; 2 μM scalaradial): ~ 20 min
Effect of acute application on TRPM2 currents (human TRPM2; 2 μM, acute application): did not significantly affect
Hill coefficient of TRPM2 concentration-response fit (human TRPM2; 30–60 min incubation, −80 mV, 100 s): 1.3
Time dependency of TRPM2 inhibition when added internally (human TRPM2; added to the cell internally, data not shown): not affected
Time to recovery of TRPM2 currents after drug removal (human TRPM2; after 60 min incubation in 2 μM): ≤ 5 min
SMILES: CC(=O)O[C@H]1C[C@@H]2[C@@]3(C)CCCC(C)(C)[C@@H]3CC[C@@]2(C)[C@@H]2CC=C(C=O)[C@H](C=O)[C@@]12C [scalaradial]
Effect on TRPV1 current (TRPV1): does not inhibit; also recorded: failed to inhibit
Effect on CRAC currents (CRAC (Orai1/STIM1)): no significant inhibition; also recorded: did not significantly affect; also recorded: failed to inhibit
Effect on TRPM4 current (endogenous TRPM4): without affecting the current; also recorded: failed to inhibit

SMILES: COC[C@H]1OC(=O)c2coc3c2[C@@]1(C)C1=C(C3=O)[C@@H]2CCC(=O)[C@@]2(C)C[C@H]1OC(C)=O [wortmannin]
Effect on cell viability at fivefold higher concentration ([1]; fivefold higher concentrations, cell rounding, granule formation, blebbing, data not shown): affected cell viability
Effect on TRPM2-mediated currents (human TRPM2; 20 nM, 60 min preincubation, 500 μM ADPR): failed to affect
TRPM2 current amplitudes at fivefold higher concentration (human TRPM2; data not shown): comparable to control cells
